The values below come from ChEMBL document CHEMBL1154249, “Semisynthesis and biological evaluation of abietane-type diterpenes. Revision of the structure of rosmaquinone” (J Nat Prod, 2009).

Converted amounts (≈) assume the structure as drawn.

In one experiment the test system is Staphylococcus aureus. Put plainly: Antibacterial activity against Staphylococcus aureus ATCC 6538 after 24 hrs by broth dilution assay. It counts as functional. The following applies: Staphylococcus aureus, ATCC 6538, 24 h; read-out: MIC. On the technique in general: Broth dilution looks for growth in wells or tubes with falling amounts of substance.
In experiment [1] the test system is Staphylococcus epidermidis. Put plainly: Antibacterial activity against Staphylococcus epidermidis ATCC 14990 after 24 hrs by broth dilution assay. Format: functional. The following applies: Staphylococcus epidermidis, ATCC 14990, 24 h; read-out: MIC. The essentials: (§1)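 Microdilution in nutrient broth at 37 °C, about (1-5) × 10^5 cfu/mL inoculum, compounds in DMSO (≤1% v/v, matched DMSO controls), in triplicate. Growth followed by OD550. Wells without visible growth after 24 h on a rotary shaker were subcultured in duplicate onto nutrient agar and colonies counted after overnight incubation. MIC is the lowest concentration inhibiting growth at 24 h.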

A further experiment deals with Bacillus subtilis. Put plainly: Antibacterial activity against Bacillus subtilis ATCC 6051 after 24 hrs by broth dilution assay. Format: functional. Conditions: Bacillus subtilis, ATCC 6051, 24 h; read-out: MIC; call rule not given here.
Another experiment has as its system Bacillus cereus. Put plainly: Antibacterial activity against Bacillus cereus ATCC 21772 after 24 hrs by broth dilution assay. It counts as functional. The following applies: Bacillus cereus, ATCC 21772, 24 h.
In another experiment the test system is Candida albicans. Put plainly: Antibacterial activity against Candida albicans CECT 170 after 24 hrs by broth dilution assay. It counts as functional. The following applies: CECT 1039, 24 h, in the assay text read “CECT 1039” for “CECT 170”. The essentials:
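Yeast grown in Sabouraud liquid medium at 37 °C. Microdilution in triplicate, about (1-5) × 10^5 cfu/mL, DMSO ≤1% v/v with matched controls. OD550 followed. Clear wells at 24 h were plated in duplicate on Sabouraud agar and counted after overnight incubation. MIC is the lowest concentration inhibiting growth.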

In a further experiment the test system is Enterococcus faecalis. Briefly: Antibacterial activity against Enterococcus faecalis ATCC 29212 after 24 hrs by broth dilution assay. It counts as functional. The following applies: ATCC 29212, 24 h. The essentials: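 Microdilution in brain heart infusion broth, shaken at 37 °C, about (1-5) × 10^5 cfu/mL start, DMSO ≤1% v/v with matched controls, in triplicate. OD550 read. Clear wells at 24 h were subcultured in duplicate onto brain heart infusion agar and counted after overnight incubation. MIC is the lowest concentration giving growth inhibition.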

The subject of experiment [2] is Mycolicibacterium smegmatis. Briefly: Antibacterial activity against Mycobacterium smegmatis ATCC 19420 after 48 hrs by broth dilution assay. Format: functional. The following applies: ATCC 19420, 48 h. The essentials: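 Brain heart infusion broth with 0.06% Tween 80, 37 °C on a rotary shaker, inoculum about (1-5) × 10^5 cfu/mL, DMSO ≤1% v/v with matched controls, in triplicate. OD550 monitored.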

Another experiment relates to Escherichia coli. Put plainly: Antibacterial activity against Escherichia coli ATCC 9637 after 24 hrs by broth dilution assay. It counts as functional. Conditions: ATCC 9637, 24 h. The essentials:
as §1

The next experiment concerns Proteus mirabilis. Put plainly: Antibacterial activity against Proteus mirabilis CECT 170 after 24 hrs by broth dilution assay. Format: functional. Conditions: CECT 170, 24 h. The essentials:
as §1

The next experiment relates to Pseudomonas aeruginosa. Put plainly: Antibacterial activity against Pseudomonas aeruginosa AK958 after 24 hrs by broth dilution assay. It counts as functional. The following applies: AK958, 24 h. The essentials: as §1
In a further experiment the test system is Salmonella. Put plainly: Antibacterial activity against Salmonella CECT 4569 after 24 hrs by broth dilution assay. It counts as functional. Conditions: CECT 4569, 24 h. The essentials: as §1
Experiment [3] concerns HeLa. Put plainly: Cytotoxicity against human HeLa cells at lag phase of growth after 48 hrs by MTT assay. Format: functional, cell-based. The essentials: (§2)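 Monolayers grown in DMEM with 5% fetal calf serum and penicillin-streptomycin at 37 °C, 5% CO2. 2×10^4 cells/well in lag or log phase were exposed for 48 h to a concentration series of compounds predissolved in DMSO. MTT formazan was dissolved in DMSO and read at 550 nm. IC50 taken from the curve; three independent experiments.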
(In general: Formazan colour is commonly taken as a measure of viable cells.)

Experiment [4] deals with HeLa. Briefly: Cytotoxicity against human HeLa cells at exponential phase of growth after 48 hrs by MTT assay. It counts as functional, cell-based. The essentials:
as §2

For experiment [5], the system named is HEp-2. Briefly: Cytotoxicity against human Hep2 cells at lag phase of growth after 48 hrs by MTT assay. It counts as functional, cell-based. The essentials:
as §2

Experiment [6] deals with HEp-2. Briefly: Cytotoxicity against human Hep2 cells at exponential phase of growth after 48 hrs by MTT assay. It counts as functional, cell-based. The essentials:
as §2

The subject of experiment [7] is A549. Put plainly: Cytotoxicity against human A549 cells at lag phase of growth after 48 hrs by MTT assay. Format: functional, cell-based. The essentials: as §2
Experiment [8] deals with A549. Briefly: Cytotoxicity against human A549 cells at exponential phase of growth after 48 hrs by MTT assay. Format: functional, cell-based. The essentials:
as §2

The subject of experiment [9] is MCF7. Put plainly: Cytotoxicity against human MCF7 cells at lag phase of growth after 48 hrs by MTT assay. It counts as functional, cell-based. The essentials: as §2
The subject of experiment [10] is MCF7. Briefly: Cytotoxicity against human […] cells at exponential phase of growth after 48 hrs by MTT assay. Format: functional, cell-based. The essentials: as §2
Experiment [11] relates to Vero. Put plainly: Cytotoxicity against african green monkey Vero cells at lag phase of growth after 48 hrs by MTT assay. Format: cell-based, Chlorocebus sabaeus. The essentials: as §2
For experiment [12], the system named is Vero. Briefly: Cytotoxicity against african green monkey Vero cells at exponential phase of growth after 48 hrs by MTT assay. It counts as cell-based, Chlorocebus sabaeus. The essentials: as §2
Where [13] appears, read: Homo sapiens, HeLa, 48 h, read-out: IC50.
The mark [14] stands for this setting: Homo sapiens, HEp-2, 48 h, read-out: IC50.
Setting [15] is: Homo sapiens, A549, 48 h, read-out: IC50.
Where [16] appears, read: Homo sapiens, MCF7, 48 h, read-out: IC50.
Setting [17] is: Chlorocebus sabaeus, Vero, 48 h, read-out: IC50.

For orientation: MIC means the lowest concentration found to suppress growth. As usually defined, the IC50 is the concentration that gives 50% inhibition. Regarding `CC(C)C1=CC2=C[C@H]3OC(=O)[C@@]4(CCCC(C)(C)[C@H]34)C2=C(O)C1=O` [SAGEQUINONE METHIDE A], the minimal inhibitory concentration (MIC) is 20 µg/mL (≈ 60.9 µM) with Staphylococcus aureus; 40 µg/mL (≈ 122 µM) in experiment [1]; 10 µg/mL (≈ 30.4 µM) with Bacillus subtilis; 10 µg/mL (≈ 30.4 µM) in the experiment with Bacillus cereus; over 40 µg/mL against Candida albicans; over 40 µg/mL with Enterococcus faecalis. Besides, the MIC (in experiment [2]; against Escherichia coli; with Proteus mirabilis; in the experiment on Pseudomonas aeruginosa; against Salmonella) was over 40 µg/mL throughout. The IC50 in the experiment with HeLa [3] (setting [13]) was 14 µM; in the experiment on HeLa [4] (setting [13]), 9.5 µM; in the experiment on HEp-2 [5] (setting [14]), 32 µM; in the experiment on HEp-2 [6] (setting [14]) it was 19.2 µM; in the experiment with A549 [7] (setting [15]), over 60 µM; in the experiment on A549 [8] (setting [15]) it was 26.5 µM. Moreover, the IC50 with MCF7 [9] (setting [16]) is 46 µM; in the experiment with MCF7 [10] (setting [16]), 26.8 µM; in the experiment with Vero [11] (setting [17]) it was over 60 µM; in the experiment on Vero [12] (setting [17]), over 60 µM.
Regarding `CO[C@H]1C2=C(C(=O)C(=O)C(C(C)C)=C2)[C@@]23CCCC(C)(C)[C@@H]2[C@@H]1OC3=O` [ROSMAQUINONE B], the MIC in the experiment on Staphylococcus aureus is 40 µg/mL (≈ 112 µM); in experiment [1], over 40 µg/mL; in the experiment with Bacillus subtilis, 20 µg/mL (≈ 55.8 µM); with Bacillus cereus it was 20 µg/mL (≈ 55.8 µM); in the experiment on Candida albicans it was over 40 µg/mL; against Enterococcus faecalis, over 40 µg/mL. Further, the MIC (in experiment [2]; in the experiment with Escherichia coli; against Proteus mirabilis; with Pseudomonas aeruginosa; against Salmonella) was over 40 µg/mL in each case. In addition, the IC50 with HeLa [3] (setting [13]) was 36 µM; with HeLa [4] (setting [13]), 33.8 µM; with HEp-2 [5] (setting [14]) it was 42.5 µM; with HEp-2 [6] (setting [14]) it was over 60 µM; in the experiment on A549 [7] (setting [15]), over 60 µM; in the experiment with A549 [8] (setting [15]), 25.4 µM. Besides, the IC50 is 43.3 µM in the experiment on MCF7 [9] (setting [16]), 22.1 µM in the experiment on MCF7 [10] (setting [16]), over 60 µM in the experiment on Vero [11] (setting [17]) and over 60 µM in the experiment with Vero [12] (setting [17]).
For `CC(C)c1cc2c(c(O)c1O)[C@@]13CCCC(C)(C)[C@@H]1[C@H](OC3=O)[C@@H]2OCc1ccccc1`, the MIC in the experiment with Staphylococcus aureus was over 40 µg/mL; in experiment [1], over 40 µg/mL; in the experiment on Bacillus subtilis, 20 µg/mL (≈ 45.8 µM); in the experiment on Bacillus cereus it was 10 µg/mL (≈ 22.9 µM); in the experiment with Candida albicans it was over 40 µg/mL; against Enterococcus faecalis it was over 40 µg/mL. Further, the MIC (in [2]; against Escherichia coli; in the experiment with Proteus mirabilis; against Pseudomonas aeruginosa; with Salmonella) was over 40 µg/mL each time. Further, the IC50 entry with HeLa [3] (hela), in the experiment with HeLa [4] (hela), in the experiment with HEp-2 [5] (hep-2), with HEp-2 [6] (hep-2), in the experiment with A549 [7] (a549) and in the experiment with A549 [8] (a549) was “Not Active” each time. In addition, the IC50 entry in the experiment on MCF7 [9] (mcf7), with MCF7 [10] (mcf7), with Vero [11] (vero) and with Vero [12] (vero) was “Not Active” each time.
In the case of `CO[C@@H]1c2cc(C(C)C)c(O)c(O)c2[C@@]23CCCC(C)(C)[C@@H]2[C@@H]1OC3=O`, the MIC was over 40 µg/mL with Staphylococcus aureus; 20 µg/mL (≈ 55.5 µM) in experiment [1]; 20 µg/mL (≈ 55.5 µM) in the experiment with Bacillus subtilis; 20 µg/mL (≈ 55.5 µM) in the experiment on Bacillus cereus; over 40 µg/mL against Candida albicans; over 40 µg/mL with Enterococcus faecalis. Besides, the MIC (in experiment [2]; in the experiment on Escherichia coli; with Proteus mirabilis; against Pseudomonas aeruginosa; in the experiment with Salmonella) was over 40 µg/mL each time. The IC50 in the experiment with HeLa [3] (setting [13]) was 40.8 µM; in the experiment with HeLa [4] (setting [13]) it was over 60 µM; in the experiment on A549 [7] (setting [15]) it was 35.6 µM; in the experiment on A549 [8] (setting [15]), 50.8 µM; in the experiment on MCF7 [9] (setting [16]) it was 23.3 µM; with MCF7 [10] (setting [16]), 41.1 µM. For the same compound, the values for the IC50 with Vero [11] (setting [17]) and with Vero [12] (setting [17]) were 36.7 µM and 33.9 µM, respectively.
